FAS-TE inh: inhibitors of human fatty acid synthase thioesterase domain. recombinant FAS-TE, OMFH fluorogenic substrate, fluorescence endpoint. inhibition, % at 15 µM. hit rate 0.67% among 360,000;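 active means compounds whose normalised, plate-corrected inhibition of enzyme fluorescence in the single-dose primary screen is 50% or more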;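 further: 0% = DMSO with enzyme and 100% = substrate without enzyme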
Target sequence (P49327 whole entry, looked up, the tested form may be a part): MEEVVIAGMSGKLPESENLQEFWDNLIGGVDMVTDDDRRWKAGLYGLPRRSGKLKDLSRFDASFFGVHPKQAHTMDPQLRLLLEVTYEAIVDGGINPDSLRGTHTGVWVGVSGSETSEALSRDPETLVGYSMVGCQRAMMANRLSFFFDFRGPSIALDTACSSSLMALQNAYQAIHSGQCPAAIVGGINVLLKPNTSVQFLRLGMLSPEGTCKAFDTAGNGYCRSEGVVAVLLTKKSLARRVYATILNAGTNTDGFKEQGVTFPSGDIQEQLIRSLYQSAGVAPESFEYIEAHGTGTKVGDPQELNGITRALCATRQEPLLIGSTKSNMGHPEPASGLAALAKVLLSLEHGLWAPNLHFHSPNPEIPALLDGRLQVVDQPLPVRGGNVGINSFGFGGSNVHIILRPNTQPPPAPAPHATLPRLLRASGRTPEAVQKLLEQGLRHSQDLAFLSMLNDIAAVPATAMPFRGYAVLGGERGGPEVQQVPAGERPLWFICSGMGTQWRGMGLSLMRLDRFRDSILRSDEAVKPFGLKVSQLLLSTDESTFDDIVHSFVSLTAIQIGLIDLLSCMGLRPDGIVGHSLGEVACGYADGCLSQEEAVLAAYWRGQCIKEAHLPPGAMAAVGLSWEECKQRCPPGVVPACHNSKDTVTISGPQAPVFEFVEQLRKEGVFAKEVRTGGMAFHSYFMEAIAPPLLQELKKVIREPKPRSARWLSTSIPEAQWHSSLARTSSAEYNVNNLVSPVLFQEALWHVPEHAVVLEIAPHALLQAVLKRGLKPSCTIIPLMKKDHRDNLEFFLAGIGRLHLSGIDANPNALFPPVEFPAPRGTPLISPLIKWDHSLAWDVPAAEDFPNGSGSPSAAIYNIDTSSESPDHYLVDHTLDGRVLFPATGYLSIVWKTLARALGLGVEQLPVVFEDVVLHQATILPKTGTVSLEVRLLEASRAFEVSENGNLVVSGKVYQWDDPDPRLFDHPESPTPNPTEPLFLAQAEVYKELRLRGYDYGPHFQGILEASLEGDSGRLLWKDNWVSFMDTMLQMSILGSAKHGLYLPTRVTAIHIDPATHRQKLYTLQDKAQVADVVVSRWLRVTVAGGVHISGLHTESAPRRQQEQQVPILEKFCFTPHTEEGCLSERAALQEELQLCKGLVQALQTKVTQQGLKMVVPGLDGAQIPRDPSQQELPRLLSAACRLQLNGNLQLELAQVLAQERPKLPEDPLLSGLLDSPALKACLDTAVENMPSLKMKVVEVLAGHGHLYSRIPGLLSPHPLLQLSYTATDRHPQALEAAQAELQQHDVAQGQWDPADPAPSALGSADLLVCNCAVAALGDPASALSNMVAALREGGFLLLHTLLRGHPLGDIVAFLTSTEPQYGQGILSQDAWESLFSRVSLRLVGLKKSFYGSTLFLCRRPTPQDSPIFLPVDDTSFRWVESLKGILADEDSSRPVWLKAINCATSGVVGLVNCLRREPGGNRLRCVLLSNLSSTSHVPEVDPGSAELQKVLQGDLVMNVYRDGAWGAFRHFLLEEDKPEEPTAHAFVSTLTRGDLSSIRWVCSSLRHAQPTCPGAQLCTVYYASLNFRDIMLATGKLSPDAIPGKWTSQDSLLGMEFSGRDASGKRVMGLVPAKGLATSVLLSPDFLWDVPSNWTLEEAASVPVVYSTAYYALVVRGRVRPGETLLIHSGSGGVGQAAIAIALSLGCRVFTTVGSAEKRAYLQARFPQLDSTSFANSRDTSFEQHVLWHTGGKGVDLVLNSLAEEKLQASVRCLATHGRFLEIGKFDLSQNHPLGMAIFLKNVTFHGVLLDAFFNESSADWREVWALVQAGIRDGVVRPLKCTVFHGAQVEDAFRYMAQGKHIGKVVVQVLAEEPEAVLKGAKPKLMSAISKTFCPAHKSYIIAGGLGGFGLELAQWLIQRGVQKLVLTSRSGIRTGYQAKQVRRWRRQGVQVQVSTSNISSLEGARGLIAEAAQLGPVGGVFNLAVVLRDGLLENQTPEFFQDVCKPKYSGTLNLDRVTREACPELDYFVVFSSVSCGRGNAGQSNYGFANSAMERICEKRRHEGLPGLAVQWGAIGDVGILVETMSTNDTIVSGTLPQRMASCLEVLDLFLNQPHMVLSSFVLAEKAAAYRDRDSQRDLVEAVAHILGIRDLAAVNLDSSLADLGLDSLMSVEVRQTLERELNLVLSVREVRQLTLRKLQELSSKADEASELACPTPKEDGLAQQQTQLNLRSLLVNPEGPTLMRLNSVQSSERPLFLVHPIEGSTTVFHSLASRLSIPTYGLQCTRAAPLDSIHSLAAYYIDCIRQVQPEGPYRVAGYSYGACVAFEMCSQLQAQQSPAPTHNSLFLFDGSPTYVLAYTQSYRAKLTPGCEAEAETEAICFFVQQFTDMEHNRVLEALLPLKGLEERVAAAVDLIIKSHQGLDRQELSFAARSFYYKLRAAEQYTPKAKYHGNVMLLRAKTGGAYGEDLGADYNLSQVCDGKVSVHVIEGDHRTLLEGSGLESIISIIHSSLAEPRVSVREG
Rtt109 Vps75: C. albicans Rtt109 histone acetyltransferase inhibition; purified Rtt109/Vps75, ThioGlo CoA-SH fluorescence, 4 h; inhibition, % at 34.9 µM; hit rate 0.16% among 330,000;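 active means inhibition of at least 50% in every replicate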
UCH37 inh: human UCH37 deubiquitinating enzyme inhibition | purified proteasome/UCH37, Ub-AMC cleavage fluorescence | hit rate 0.33% among 330,000 | AID 588478 | inhibition, % (concentration not given with the values);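 active means mean inhibition over replicate wells above about 20%, limit read from the data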;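 further: 0% = compound-free wells with enzyme and 100% = wells lacking proteasome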
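Assay system: Proteasome-bound UCH37. Buffer or medium: pH 7.4 Tris-HCl (50 mM) with ovalbumin, ATP-MgCl2, DTT. Incubation: 30 min preincubation with enzyme, 25 min cleavage at room temperature. Measured by: fluorescence, ex 355 nm, em 460 nm. Read-out basis: percent inhibition. Control set: wells without proteasome as full block, compound-free enzyme plus substrate as uninhibited.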
HDAC3 inh: blocks human histone deacetylase 3. O15379. recombinant HDAC3, fluorogenic peptide/trypsin coupled, fluorescence. inhibition, % at 8.3 µM. hit rate 0.15% among 320,000. AID 2718; in the data active means inhibition above about 26%, passing the limit was not always enough
M18AAP inhibitor: blocks P. falciparum M18 aspartyl aminopeptidase; hit rate 1.2% among 290,000; inhibition, % at 7.35 µM; recombinant PfM18AAP, H-Glu-NHMec fluorogenic cleavage; AID 1822;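 active means inhibition above the campaign mean inhibition over all tested compounds plus 3 SD, cut at about 28% in these data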;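 further: 0% = plate median of test compound wells and 100% = 2 mM ZnCl2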
ALR H2O2 inh: blocks human ALR sulfhydryl oxidase activity; P55789; purified ALR, DTT oxidation, H2O2 HRP-luminol luminescence; inhibition, % (concentration not given with the values); hit rate 3.8% among 290,000; AID 485317;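 active means mean replicate inhibition above about 79%, with every replicate also reaching it, limit read from the data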
Starred values were filed as active, the others as inactive. The list is not random: actives were taken first. Their share in the collection is about 4.6%.

Results for Cn1cc(C(c2ccccc2OCC(=O)O)c2cn(C)c3ccccc23)c2ccccc21 ?
FAS-TE inh: 4; Rtt109 Vps75: -3; UCH37 inh: -1; HDAC3 inh: 3; M18AAP inhibitor: 11; ALR H2O2 inh: 99*

What do the screens show for `COc1ccc(OC)c(C=NNc2nc(C)cc(=O)[nH]2)c1`?
UCH37 inh: -378

How did Cc1ccccc1CSc1nccn1-c1ccccc1 do in these assays?
FAS-TE inh: 2; Rtt109 Vps75: 9; UCH37 inh: 2; HDAC3 inh: 0; M18AAP inhibitor: -3; ALR H2O2 inh: 99*

Results for COc1ccc(NN=C(C#N)C(N)=O)cc1 ?
UCH37 inh: 14

How did Cc1cc2n(n1)C(c1sccc1C)Nc1ccccc1-2 (centres undefined) do in these assays?
FAS-TE inh: 16; Rtt109 Vps75: 9; UCH37 inh: -22; HDAC3 inh: 8; M18AAP inhibitor: 0; ALR H2O2 inh: 91*

Results for Cc1cc(C=Nn2cnnc2)c(C)n1-c1ccc2c(c1)OCO2 ?
UCH37 inh: 6

What do the screens show for `Cc1nc(-c2ccc(NC(=O)CC(C)C)cc2)cs1`?
FAS-TE inh: -11; Rtt109 Vps75: 4; UCH37 inh: 2; HDAC3 inh: 2; M18AAP inhibitor: 10; ALR H2O2 inh: 100*

What do the screens show for `Cc1ccccc1N=Nc1ccc(O)c2ncccc12`?
FAS-TE inh: 7; Rtt109 Vps75: 9; UCH37 inh: 3; HDAC3 inh: -4; M18AAP inhibitor: 3; ALR H2O2 inh: -55

Results for CSCC[C@H](NC(=O)[C@@H]1Cc2ccccc2CN1)C(=O)NCC1CCC(C(=O)O)CC1 (some centres undefined) ?
UCH37 inh: 2

Results for COc1cccc(Nc2ccc(N3CCCCC3)cc2)c1OC ?
FAS-TE inh: 11; Rtt109 Vps75: 4; UCH37 inh: -3; HDAC3 inh: -7; ALR H2O2 inh: 100*

Results for CC(=O)Nc1ccc(SCc2ncc(-c3ccccc3)o2)cc1 ?
FAS-TE inh: 3; Rtt109 Vps75: -7; UCH37 inh: 7; HDAC3 inh: -4; M18AAP inhibitor: 4; ALR H2O2 inh: 99*

Results for Cn1nnnc1SCC(=O)Nc1ccc2c(c1)OCCO2 ?
FAS-TE inh: 0; Rtt109 Vps75: -21; UCH37 inh: 1; HDAC3 inh: inconclusive; M18AAP inhibitor: -1; ALR H2O2 inh: -12

What do the screens show for `O=C(Nc1ccccc1)OCCN1CCN(Cc2ccccc2)CCC1=O`?
FAS-TE inh: -9; Rtt109 Vps75: -6; UCH37 inh: 5; HDAC3 inh: 0; M18AAP inhibitor: -3; ALR H2O2 inh: -11

How did COC(=O)[C@@]12CCCCN1[C@H](c1ccc(-c3cccc(Cl)c3)c(OC)c1)[C@@H]1C(=O)N(C)C(=O)[C@@H]12 do in these assays?
FAS-TE inh: 40; Rtt109 Vps75: -4; UCH37 inh: 1; HDAC3 inh: 33*; ALR H2O2 inh: -9

How did CCN(CC)c1ccc(C=NN2CCN(Cc3ccc(C)cc3)CC2)cc1 do in these assays?
UCH37 inh: 2

How did CCN(CCC#N)c1ccc(C=NNc2nc(C)cc(=O)[nH]2)c(C)c1 do in these assays?
UCH37 inh: -20

How did COc1cc(OC)c(NC(C)C(=O)N2CCCC2)cc1Cl (centres undefined) do in these assays?
FAS-TE inh: -6; Rtt109 Vps75: -5; UCH37 inh: 1; HDAC3 inh: -4; M18AAP inhibitor: -1; ALR H2O2 inh: 79*

What do the screens show for `N#Cc1c(N=Cc2ccc(Br)s2)sc2c1CCC2`?
UCH37 inh: 0

What do the screens show for `CCc1cc(=O)[nH]c(SCc2cccc3ccccc23)n1`?
FAS-TE inh: 0; Rtt109 Vps75: 17; UCH37 inh: 3; HDAC3 inh: 3; M18AAP inhibitor: 1; ALR H2O2 inh: 98*

Results for COc1ccc(-c2nn(-c3ccccc3)cc2C=NNC(=S)NC(C)C)cc1OC ?
UCH37 inh: -1

How did COc1ccc(C(=O)C2CCCN(Cc3cnc(N4CCCC4)s3)C2)cc1OC (centres undefined) do in these assays?
FAS-TE inh: -2; Rtt109 Vps75: 2; UCH37 inh: 5; HDAC3 inh: -2; M18AAP inhibitor: -15; ALR H2O2 inh: 98*

Results for Cc1ccc(S(=O)(=O)c2cc3c(=O)n4ccccc4nc3n(CCCN3CCOCC3)c2=N)cc1C ?
FAS-TE inh: 42; Rtt109 Vps75: -18; UCH37 inh: -95; HDAC3 inh: -37; M18AAP inhibitor: 27; ALR H2O2 inh: -3

Results for CCn1c(CN2c3ccccc3Sc3ccccc32)n[nH]c1=S ?
FAS-TE inh: 11; Rtt109 Vps75: 10; UCH37 inh: 3; HDAC3 inh: -3; M18AAP inhibitor: -8; ALR H2O2 inh: 98*

What do the screens show for `CNC(=O)CN1C(=O)CSc2ncccc21`?
FAS-TE inh: -2; Rtt109 Vps75: 1; UCH37 inh: 5; HDAC3 inh: -5; M18AAP inhibitor: -2; ALR H2O2 inh: -36

What do the screens show for `CC(=O)Nc1ccc(C=NN2CCCCC2)cc1`?
UCH37 inh: 5

How did Cc1ccc(Nc2c(-c3ccccc3O)nc3ncccn23)cc1 do in these assays?
FAS-TE inh: 2; UCH37 inh: 2; HDAC3 inh: 7; M18AAP inhibitor: 7; ALR H2O2 inh: 98*

How did COc1ccc(N2CCN(CC(O)COCCOc3ccc(Br)cc3)CC2)cc1 (centres undefined) do in these assays?
FAS-TE inh: -9; Rtt109 Vps75: -2; UCH37 inh: 0; HDAC3 inh: 2; M18AAP inhibitor: 4; ALR H2O2 inh: 97*

How did N#Cc1c(SCC(=O)Nc2nccs2)sc2c(O)cc(=O)[nH]c12 do in these assays?
FAS-TE inh: -1; Rtt109 Vps75: -1; HDAC3 inh: 3; M18AAP inhibitor: 29*; ALR H2O2 inh: 99*

Results for Cc1cc(C)nc(SCC(=O)Nc2ccc(S(=O)(=O)Nc3cc(C)on3)cc2)n1 ?
FAS-TE inh: -3; Rtt109 Vps75: 0; UCH37 inh: 1; HDAC3 inh: 1; M18AAP inhibitor: 4; ALR H2O2 inh: 15

How did O=C(NN=Cc1cccc2ccccc12)c1cccs1 do in these assays?
UCH37 inh: 1

Results for COc1ccc(OC)c(C=NNC(=O)c2cc3c(ccc4ccccc43)o2)c1 ?
UCH37 inh: inactive

How did O=C(O)c1ccccc1C(=O)c1ccc(N2CCCC2)c([N+](=O)[O-])c1 do in these assays?
FAS-TE inh: -1; Rtt109 Vps75: 3; UCH37 inh: 17; HDAC3 inh: 2; M18AAP inhibitor: 6; ALR H2O2 inh: 3

How did Nn1c(Nc2ccccc2)nc2sc3c(c2c1=O)CCCC3 do in these assays?
FAS-TE inh: -5; Rtt109 Vps75: -2; UCH37 inh: 4; HDAC3 inh: -7; M18AAP inhibitor: 20; ALR H2O2 inh: 81*

Results for CS(=O)(=O)Nc1ccc(-c2n[nH]c(=S)n2-c2ccccc2)cc1 ?
FAS-TE inh: -5; Rtt109 Vps75: 22; UCH37 inh: -4; HDAC3 inh: 20; M18AAP inhibitor: 31*; ALR H2O2 inh: 97*

How did COc1cc(C=NNC(=O)c2ccccc2)ccc1O do in these assays?
UCH37 inh: 6

Results for Cc1cccc(-n2c(SCC(=O)N3CC(=O)Nc4ccccc43)nc3ccccc3c2=O)c1 ?
FAS-TE inh: 7; Rtt109 Vps75: -2; UCH37 inh: 2; HDAC3 inh: -3; M18AAP inhibitor: 1; ALR H2O2 inh: -4

Source: PubChem (several laboratories)
